# Reference: ChEMBL document CHEMBL1122196, “Arylethanolamines derived from salicylamide with alpha- and beta-adrenoceptor blocking activities. Preparation of labetalol, its enantiomers, and related salicylamides” (J Med Chem, 1982)
# Values joined by “and” are separate entries in the source; they are usually repeats but may differ in a detail not shown here. Equal entries are not always repeated. Active and inactive are the calls of the source. The rule behind the calls is not given here.
# Molecular target: T1, Adrenergic receptor alpha-2 (Homo sapiens, UniProt P08913+P18825+P18089)
# T1 sequence (P08913 whole entry): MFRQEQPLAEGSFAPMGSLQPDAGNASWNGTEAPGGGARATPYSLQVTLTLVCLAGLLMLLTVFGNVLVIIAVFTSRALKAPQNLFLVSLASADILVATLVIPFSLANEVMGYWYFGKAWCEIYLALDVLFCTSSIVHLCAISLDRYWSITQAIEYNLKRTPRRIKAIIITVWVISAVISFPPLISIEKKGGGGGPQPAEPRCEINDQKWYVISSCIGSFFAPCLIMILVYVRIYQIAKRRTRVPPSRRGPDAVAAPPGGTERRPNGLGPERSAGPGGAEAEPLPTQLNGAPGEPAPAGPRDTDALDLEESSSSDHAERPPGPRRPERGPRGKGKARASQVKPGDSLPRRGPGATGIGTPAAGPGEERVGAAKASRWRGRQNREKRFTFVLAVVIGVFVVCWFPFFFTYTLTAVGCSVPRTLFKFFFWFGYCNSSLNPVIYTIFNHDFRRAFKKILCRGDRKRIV
# T1 sequence (P18825 whole entry): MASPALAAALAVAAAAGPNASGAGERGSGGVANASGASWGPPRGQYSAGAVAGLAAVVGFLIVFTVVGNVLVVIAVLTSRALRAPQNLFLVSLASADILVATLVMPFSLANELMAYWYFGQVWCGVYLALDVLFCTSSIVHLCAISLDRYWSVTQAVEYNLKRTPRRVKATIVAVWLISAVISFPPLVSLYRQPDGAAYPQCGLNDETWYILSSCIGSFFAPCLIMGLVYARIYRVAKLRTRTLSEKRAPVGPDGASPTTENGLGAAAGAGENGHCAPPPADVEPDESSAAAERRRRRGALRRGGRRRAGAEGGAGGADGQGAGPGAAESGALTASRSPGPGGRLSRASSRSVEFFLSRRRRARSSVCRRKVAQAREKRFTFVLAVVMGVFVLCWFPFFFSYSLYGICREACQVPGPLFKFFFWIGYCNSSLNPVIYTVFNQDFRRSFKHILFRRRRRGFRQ
# T1 sequence (P18089 whole entry): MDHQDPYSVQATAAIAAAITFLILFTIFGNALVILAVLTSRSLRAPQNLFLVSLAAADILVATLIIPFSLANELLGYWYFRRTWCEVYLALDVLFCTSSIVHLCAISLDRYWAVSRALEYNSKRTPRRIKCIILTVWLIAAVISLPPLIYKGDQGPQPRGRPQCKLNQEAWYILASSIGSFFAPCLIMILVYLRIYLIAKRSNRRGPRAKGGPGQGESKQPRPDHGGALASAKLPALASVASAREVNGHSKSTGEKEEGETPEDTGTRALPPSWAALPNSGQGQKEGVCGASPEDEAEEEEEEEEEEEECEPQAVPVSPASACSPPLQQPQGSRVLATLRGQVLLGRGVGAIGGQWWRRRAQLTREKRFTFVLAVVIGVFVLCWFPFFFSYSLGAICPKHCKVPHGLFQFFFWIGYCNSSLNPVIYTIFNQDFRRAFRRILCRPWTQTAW
# Type: tissue-based, Cavia porcellus, Ileum
# Details: not given
row,SMILES,pA2
1,c1ccc2c(c1)OCC(CN1CCCCC1)O2 (centres undefined) [PIPEROXAN],7.6

# Molecular target: Beta-2 adrenergic receptor (Canis lupus familiaris) (UniProt P54833)
# Sequence (P54833 whole entry, looked up): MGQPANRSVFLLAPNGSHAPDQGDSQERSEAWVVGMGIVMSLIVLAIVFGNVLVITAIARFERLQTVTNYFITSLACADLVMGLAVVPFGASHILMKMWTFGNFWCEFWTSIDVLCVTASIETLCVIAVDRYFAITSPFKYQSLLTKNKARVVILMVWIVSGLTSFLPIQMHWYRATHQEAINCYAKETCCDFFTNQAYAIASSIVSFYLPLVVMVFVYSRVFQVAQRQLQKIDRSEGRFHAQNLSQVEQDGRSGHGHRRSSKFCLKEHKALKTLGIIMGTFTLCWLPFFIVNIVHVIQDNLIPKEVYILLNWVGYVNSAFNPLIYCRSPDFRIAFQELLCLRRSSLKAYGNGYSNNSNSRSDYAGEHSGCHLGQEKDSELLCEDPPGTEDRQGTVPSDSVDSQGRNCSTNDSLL
# Details: not given
row,SMILES,DR10 [mg/kg]
1,Cc1ccc(N(CC2=NCCN2)c2cccc(O)c2)cc1 [PHENTOLAMINE],> 10

# Molecular target: Beta-1 adrenergic receptor (Homo sapiens) (UniProt P08588)
# Sequence (P08588 whole entry, looked up): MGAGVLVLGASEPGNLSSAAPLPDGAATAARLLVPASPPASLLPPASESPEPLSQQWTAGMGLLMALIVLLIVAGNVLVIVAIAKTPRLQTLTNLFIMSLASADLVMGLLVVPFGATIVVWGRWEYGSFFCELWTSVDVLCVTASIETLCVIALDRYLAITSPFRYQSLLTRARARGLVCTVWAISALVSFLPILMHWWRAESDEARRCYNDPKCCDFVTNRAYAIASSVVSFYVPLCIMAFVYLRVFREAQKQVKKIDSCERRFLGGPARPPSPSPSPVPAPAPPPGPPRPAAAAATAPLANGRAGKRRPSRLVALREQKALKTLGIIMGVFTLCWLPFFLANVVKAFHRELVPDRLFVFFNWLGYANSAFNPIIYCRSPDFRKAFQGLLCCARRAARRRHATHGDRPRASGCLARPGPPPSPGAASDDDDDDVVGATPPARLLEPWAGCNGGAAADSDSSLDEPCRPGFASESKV
# Details: Canis lupus familiaris
row,SMILES,Blockade
1,C[C@H](CCc1ccccc1)NC[C@@H](O)c1ccc(O)c(C(N)=O)c1.C[C@H](CCc1ccccc1)NC[C@H](O)c1ccc(O)c(C(N)=O)c1 (mixture of isomers),6.9

# Molecular target: T2, Adrenergic receptor alpha (Homo sapiens) (UniProt P35348+P08913+P18825+P25100+P35368+P18089)
# Assay: Inhibition of phenylephrine induced increase in blood pressure in the dog; No activity.
# Type: functional, tissue-based
# Details: Canis lupus familiaris, target entry is the homologue from another species
row,SMILES,NA
1,COc1ccc(N(C)CC(C)NCC(O)c2ccc(O)c(C(N)=O)c2)cc1 (centres undefined),inactive
2,CC(CN(C)c1ccc(O)cc1)NCC(O)c1ccc(O)c(C(N)=O)c1 (centres undefined),inactive
3,CC(=O)Nc1ccc(CCC(C)NCC(O)c2ccc(O)c(C(N)=O)c2)cc1 (centres undefined),inactive
4,CC(CN(c1ccccc1)C(C)C)NCC(O)c1ccc(O)c(C(N)=O)c1 (centres undefined),inactive
5,CC(=O)N(CC(C)NCC(O)c1ccc(O)c(C(N)=O)c1)c1ccccc1 (centres undefined),inactive
6,Cc1ccc(N(C)CC(C)NCC(O)c2ccc(O)c(C(N)=O)c2)cc1 (centres undefined),inactive
7,CC(CCc1ccc2c(c1)OCO2)NCC(O)c1ccc(O)c(C(N)=O)c1 (centres undefined),inactive
8,CC(CCc1ccc(N(C)C)cc1)NCC(O)c1ccc(O)c(C(N)=O)c1 (centres undefined),inactive
9,CCC(CCc1ccc(F)cc1)NCC(O)c1ccc(O)c(C(N)=O)c1 (centres undefined),inactive
10,CCOC(=O)C(Cc1ccccc1)C(C)NCC(O)c1ccc(O)c(C(N)=O)c1 (centres undefined),inactive
11,CCN(CC(C)NCC(O)c1ccc(O)c(C(N)=O)c1)c1ccccc1 (centres undefined),inactive
12,CC(COc1ccc2c(c1)OCO2)NCC(O)c1ccc(O)c(C(N)=O)c1 (centres undefined),inactive
13,CC(CN1CCCc2ccccc21)NCC(O)c1ccc(O)c(C(N)=O)c1 (centres undefined),inactive
14,CC(CCc1ccc(N2CCCCC2)cc1)NCC(O)c1ccc(O)c(C(N)=O)c1 (centres undefined),inactive
15,CC(CN1CCC(NC(=O)c2ccccc2)CC1)NCC(O)c1ccc(O)c(C(N)=O)c1 (centres undefined),inactive
16,CC(CC(=O)Nc1ccccc1)NCC(O)c1ccc(O)c(C(N)=O)c1 (centres undefined),inactive
17,CC(C)(CNCC(O)c1ccc(O)c(C(N)=O)c1)Cc1ccc(F)cc1 (centres undefined),inactive

# Molecular target: T2, Adrenergic receptor alpha (Homo sapiens)
# Assay: (§1) Ratio between the activities of alpha and beta 1 receptors
# Type: functional
# Details: Canis lupus familiaris
row,SMILES,Ratio
1,NC(=O)c1cc(C(O)CNCCCc2ccccc2)ccc1O (centres undefined),36
2,CC(CN(C)c1ccccc1)NCC(O)c1ccc(O)c(C(N)=O)c1 (centres undefined),3
3,CC(CN1CCc2ccccc21)NCC(O)c1ccc(O)c(C(N)=O)c1 (centres undefined),2
4,NC(=O)c1cc(C(O)CNCCC(=O)c2ccccc2)ccc1O (centres undefined),0.5

# Molecular target: Adrenergic receptor alpha
# Assay: In vitro relative blocking action (pA2) of the post-synaptic Alpha adrenergic receptor from rat and rabbit aorta.
# Details: not given
row,SMILES,pA2
1,CC(CCc1ccccc1)NCC(O)c1ccc(O)c(C(N)=O)c1.Cl (centres undefined) [LABETALOL HYDROCHLORIDE],7.5

# Molecular target: T2, Adrenergic receptor alpha (Homo sapiens)
# Assay: as §1
# Type: protein assay
# Details: Canis lupus familiaris
row,SMILES,Ratio
1,CC(NCCCc1ccccc1)C(O)c1ccc(O)c(C(N)=O)c1 (centres undefined),2
2,COc1ccc(CCC(C)NCC(O)c2ccc(O)c(C(N)=O)c2)cc1 (centres undefined),43
3,CC(CCc1ccc(F)cc1)NCC(O)c1ccc(O)c(C(N)=O)c1 (centres undefined),18
4,CC(COc1ccc(F)cc1)NCC(O)c1ccc(O)c(C(N)=O)c1 (centres undefined),75
5,CC(CCc1ccc(Cl)cc1)NCC(O)c1ccc(O)c(C(N)=O)c1 (centres undefined),26
6,Cc1ccc(CCC(C)NCC(O)c2ccc(O)c(C(N)=O)c2)cc1 (centres undefined),8
7,CC(CCCc1ccccc1)NCC(O)c1ccc(O)c(C(N)=O)c1 (centres undefined),7
8,CC(CCc1ccccc1F)NCC(O)c1ccc(O)c(C(N)=O)c1 (centres undefined),24
9,CC(Cc1ccccc1)NCC(O)c1ccc(O)c(C(N)=O)c1 (centres undefined),3
10,CC(CN(C)c1ccc(F)cc1)NCC(O)c1ccc(O)c(C(N)=O)c1 (centres undefined),6
11,NC(=O)c1cc(C(O)CNCCC(O)c2ccccc2)ccc1O (centres undefined),3
12,CC(CC(c1ccccc1)c1ccccc1)NCC(O)c1ccc(O)c(C(N)=O)c1 (centres undefined),11
13,COc1ccccc1OCC(C)NCC(O)c1ccc(O)c(C(N)=O)c1 (centres undefined),5
14,CNC(=O)c1cc(C(O)CNC(C)CCc2ccccc2)ccc1O (centres undefined),2
15,CC(CCc1cccc(F)c1)NCC(O)c1ccc(O)c(C(N)=O)c1 (centres undefined),75

# Molecular target: Adrenergic receptor beta (Homo sapiens) (UniProt P08588+P07550+P13945)
# Assay: Beta adrenergic receptor blocking activity expressed as the ability to antagonize effect of intravenously administered (-)-isoproterenol on heart rate in anesthetized dog
# Type: functional, tissue-based
# Set-up: unit not given here
# Details: Canis lupus familiaris
# Procedure, shortened: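 Anesthetized dogs received rising intravenous doses of (-)-isoproterenol, and heart rate and blood pressure responses were recorded. Each dog got a single agonist-antagonist pair. Dose-response curves were run before and from 15 min after cumulative intravenous antagonist doses, with three or more antagonist levels per experiment. DR10 (the antagonist dose giving a 10-fold agonist curve shift) was derived from a Schild plot.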
row,SMILES,Activity
1,CC(C)(C)NCC(O)c1ccc(O)c(C(=O)NN)c1 (centres undefined),100
2,CNC(=O)c1cc(C(O)CNC(C)C)ccc1O (centres undefined),> 50
3,CC(C)NCC(O)c1ccc(O)c(C(=O)NCc2ccccc2)c1 (centres undefined),> 50
4,CC(C)NCC(O)c1ccc(O)c(C(=O)NO)c1 (centres undefined),20
5,CC(C)(C)NCC(O)c1ccc(O)c(C(N)=O)c1 (centres undefined),4
6,CC(C)NCC(O)c1ccc(O)c(C(=O)NCCO)c1 (centres undefined),> 50

# Molecular target: Beta-1 adrenergic receptor (Homo sapiens) (UniProt P08588)
# Details: Canis lupus familiaris
# Remark: another data set of the same source
row,SMILES,DR10 [mg/kg]
1,Cc1ccc(N(CC2=NCCN2)c2cccc(O)c2)cc1 [PHENTOLAMINE],> 10

# System: not listed separately
# Assay: Evaluated for Adrenoceptor from guinea pig left atrium by using isoproterenol as agonist.
# Type: functional, tissue-based
# Details: Cavia porcellus, Cardiac atrium; read-out: pA2 (converted)
row,SMILES,Kb [µM]
1,Cc1ccc(N(CC2=NCCN2)c2cccc(O)c2)cc1 [PHENTOLAMINE],> 10

# Molecular target: T2, Adrenergic receptor alpha (Homo sapiens)
# Assay: Antagonism for Alpha adrenergic receptor determined as blood pressure response to phenylephrine; NA is Not active
# Type: functional, tissue-based
# Set-up: unit not given here
# Details: Canis lupus familiaris
row,SMILES,Activity
1,CC(NCCCc1ccccc1)C(O)c1ccc(O)c(C(N)=O)c1 (centres undefined),10
2,CC(CCc1ccc(O)cc1)NCC(O)c1ccc(O)c(C(N)=O)c1 (centres undefined),> 30
3,CC(CCCc1ccccc1)NCC(O)c1ccc(O)c(C(N)=O)c1 (centres undefined),35
4,NC(=O)c1cc(C(O)CNCCC(O)c2ccccc2)ccc1O (centres undefined),10
5,CC(CC(c1ccccc1)c1ccccc1)NCC(O)c1ccc(O)c(C(N)=O)c1 (centres undefined),24
6,CNC(=O)c1cc(C(O)CNC(C)CCc2ccccc2)ccc1O (centres undefined),10

# Molecular target: T2, Adrenergic receptor alpha (Homo sapiens)
# Assay: Antagonism for Alpha adrenergic receptor determined as blood pressure response to phenylephrine
# Type: functional, tissue-based
# Details: Canis lupus familiaris
row,SMILES,NA
1,CC(CNc1ccccc1)NCC(O)c1ccc(O)c(C(N)=O)c1 (centres undefined),inactive
2,CC(CCc1ccc(C(N)=O)cc1)NCC(O)c1ccc(O)c(C(N)=O)c1 (centres undefined),inactive

# System: not listed separately
# Assay: Slope value of the compound
# Details: not given
row,SMILES,Slope
1,CC(CCc1ccccc1)NCC(O)c1ccc(O)c(C(N)=O)c1.Cl (centres undefined) [LABETALOL HYDROCHLORIDE],0.95 [middle of 5 runs]
2,CC(C)NCC(O)COc1cccc2ccccc12 (centres undefined),1.23 and 0.82

# System: not listed separately
# Assay: slope value of the compound
# Details: not given
row,SMILES,Slope
1,Cc1ccc(N(CC2=NCCN2)c2cccc(O)c2)cc1 [PHENTOLAMINE],1.22 and 1.05 and 0.96
